ChEMBL document CHEMBL1131019, “Minimal-size, constrained corticotropin-releasing factor agonists with i-(i+3) Glu-Lys and Lys-Glu bridges” (1998)
Square brackets hold non-standard residues; d marks the D form. Peptide text beside a SMILES is read from it. Nle = CCCC[C@H](N)C(=O)O

Species: Rattus norvegicus
Assay: In vitro for agonist activity by measuring release of ACTH by rat pituitary cells in culture relative to human Corticotropin-Releasing factor (CRF)
Assay type: functional, Pituitary gland cell
Procedure, shortened: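 Male Sprague–Dawley rat anterior pituitary cells, collagenase-dissociated, plated at 0.16 × 10⁶ cells/well in 2% FBS medium. After 3 days, washed into 0.1% BSA medium, preincubated 1 h, washed again, then exposed to peptide for 3 h. Medium ACTH measured by radioimmunoassay.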

SMILES	Potency
CC[C@H](C)[C@H](NC(=O)[C@H](CO)NC(=O)[C@H](CC(C)C)NC(=O)[C@H](CO)NC(=O)[C@H]1CCCN1C(=O)[C@H](CC(N)=O)NC(=O)[C@@H](N)CC(=O)O)C(=O)N[C@@H](CC(=O)O)C(=O)N[C@@H](CC(C)C)C(=O)N[C@H](C(=O)N[C@@H](Cc1ccccc1)C(=O)N[C@@H](Cc1c[nH]cn1)C(=O)N[C@@H](CC(C)C)C(=O)N[C@@H](CC(C)C)C(=O)N[C@@H](CCCN=C(N)N)C(=O)N[C@H](C(=O)N[C@@H](CC(C)C)C(=O)N[C@@H](CC(C)C)C(=O)N[C@@H](CCC(=O)O)C(=O)N[C@@H](CC(C)C)C(=O)N[C@@H](C)C(=O)N[C@@H](CCCN=C(N)N)C(=O)N[C@H](C(=O)N[C@@H](CCC(N)=O)C(=O)N[C@@H](CO)C(=O)N[C@@H](CCC(N)=O)C(=O)N[C@@H](CCCN=C(N)N)C(=O)N[C@@H](CCC(=O)O)C(=O)N[C@@H](CCCN=C(N)N)C(=O)N[C@@H](C)C(=O)N[C@@H](CCC(=O)O)C(=O)N[C@@H](CCC(N)=O)C(=O)N[C@@H](CC(N)=O)C(=O)N[C@@H](CCCN=C(N)N)C(=O)N[C@H](C(=O)N[C@H](C(=O)N[C@@H](Cc1ccccc1)C(=O)N[C@@H](CC(=O)O)C(=O)N[C@@H](CO)C(=O)N[C@H](C(N)=O)C(C)C)[C@@H](C)CC)[C@@H](C)CC)[C@@H](C)O)[C@@H](C)O)[C@@H](C)O (stereo in doubt; 37)	2.9
CCCC[C@H](NC(=O)[C@H](CCC(=O)O)NC(=O)[C@@H](NC(=O)[C@H](CCCC)NC(=O)[C@H](CC(N)=O)NC(=O)[C@H](CCCN=C(N)N)NC(=O)[C@H](CC(C)C)NC(=O)[C@H](CC(C)C)NC(=O)[C@H](Cc1c[nH]cn1)NC(=O)[C@@H](Cc1ccccc1)NC(=O)[C@@H](NC(=O)[C@H](CC(C)C)NC(=O)[C@H](CC(=O)O)NC(=O)[C@@H](NC(=O)[C@H](CO)NC(=O)[C@@H](NC(=O)[C@@H]1CCCN1C(=O)[C@@H]1CCCN1C(=O)[C@H](CC(=O)O)NC(=O)[C@H](CC(=O)O)NC(=O)[C@@H](N)CC(N)=O)[C@@H](C)CC)[C@@H](C)CC)[C@@H](C)O)[C@@H](C)CC)C(=O)N[C@@H](C)C(=O)N[C@@H](CCCN=C(N)N)C(=O)N[C@H](C(=O)N[C@@H](CCC(=O)O)C(=O)N[C@@H](CC(N)=O)C(=O)N[C@@H](CCC(=O)OC)C(=O)N[C@@H](CCCN=C(N)N)C(=O)N[C@@H](CCC(=O)O)C(=O)N[C@@H](CCC(=O)O)C(=O)N[C@@H](C)C(=O)NCC(=O)N[C@@H](CCCCN)C(=O)N[C@@H](CC(N)=O)C(=O)N[C@@H](CCCN=C(N)N)C(=O)N[C@@H](CCCCN)C(=O)N[C@@H](Cc1ccc(O)cc1)C(=O)N[C@@H](CC(C)C)C(=O)N[C@@H](CC(=O)O)C(=O)N[C@@H](CCC(=O)O)C(=O)N[C@H](C(N)=O)C(C)C)[C@@H](C)CC	1.1
CCCC[C@H](NC(=O)[C@H](CCC(=O)O)NC(=O)[C@H](CC(C)C)NC(=O)[C@H](CCCC)NC(=O)[C@H](CCC(=O)O)NC(=O)[C@H](CCCN=C(N)N)NC(=O)[C@H](CC(C)C)NC(=O)[C@H](CC(C)C)NC(=O)[C@H](Cc1c[nH]cn1)NC(=O)[C@@H](Cc1ccccc1)NC(=O)[C@@H](NC(=O)[C@H](CC(C)C)NC(=O)[C@H](CC(=O)O)NC(=O)[C@H](CC(C)C)NC(=O)[C@H](CO)NC(=O)[C@@H](NC(=O)[C@@H]1CCCN1C(=O)[C@@H]1CCCN1C(C)=O)[C@@H](C)CC)[C@@H](C)O)C(=O)N[C@@H](C)C(=O)N[C@@H](CCCCN)C(=O)N[C@@H](C)C(=O)N[C@@H](CCC(=O)O)C(=O)N[C@@H](CCC(N)=O)C(=O)N[C@@H](CCC(=O)O)C(=O)N[C@@H](C)C(=O)N[C@@H](CCC(=O)O)C(=O)N[C@@H](CCC(N)=O)C(=O)N[C@@H](C)C(=O)N[C@@H](C)C(=O)N[C@@H](CC(C)C)C(=O)N[C@@H](CC(N)=O)C(=O)N[C@@H](CCCN=C(N)N)C(=O)N[C@@H](CC(C)C)C(=O)N[C@@H](CC(C)C)C(=O)N[C@@H](CC(C)C)C(=O)N[C@@H](CCC(=O)O)C(=O)N[C@@H](CCC(=O)O)C(=O)N[C@@H](C)C(N)=O	1.3
CC[C@H](C)[C@H](NC(=O)[C@H](CO)NC(=O)[C@H](CC(C)C)NC(=O)[C@H](CO)NC(=O)[C@@H]1CCCN1C(C)=O)C(=O)N[C@@H](CC(=O)O)C(=O)N[C@@H](CC(C)C)C(=O)N[C@H](C(=O)N[C@H](Cc1ccccc1)C(=O)N[C@@H](Cc1c[nH]cn1)C(=O)N[C@@H](CC(C)C)C(=O)N[C@@H](CC(C)C)C(=O)N[C@@H](CCCN=C(N)N)C(=O)N[C@H](C(=O)N[C@@H](CC(C)C)C(=O)N[C@@H](CC(C)C)C(=O)N[C@@H](CCC(=O)O)C(=O)N[C@@H](CC(C)C)C(=O)N[C@@H](C)C(=O)N[C@@H](CCCN=C(N)N)C(=O)N[C@H](C(=O)N[C@@H](CCC(N)=O)C(=O)N[C@@H](CO)C(=O)N[C@@H](CCC(N)=O)C(=O)N[C@@H](CCCN=C(N)N)C(=O)N[C@@H](CCC(=O)O)C(=O)N1C(=O)[C@H](CCC(=O)O)NC(=O)[C@H](C)NC(=O)[C@@H](N)CCC(=O)NCCCC[C@H]1C(=O)N[C@@H](CC(N)=O)C(=O)N[C@@H](CCCN=C(N)N)C(=O)N[C@H](C(=O)N[C@H](C(=O)N[C@@H](Cc1ccccc1)C(=O)N[C@@H](CC(=O)O)C(=O)N[C@@H](CO)C(=O)N[C@H](C(N)=O)C(C)C)[C@@H](C)CC)[C@@H](C)CC)[C@@H](C)O)[C@@H](C)O)[C@@H](C)O	3.8
CCCC[C@H](NC(=O)[C@H](CCC(=O)O)NC(=O)[C@H](CC(C)C)NC(=O)[C@H](CCCC)NC(=O)[C@H](CCC(=O)O)NC(=O)[C@H](CCCN=C(N)N)NC(=O)[C@H](CC(C)C)NC(=O)[C@H](CC(C)C)NC(=O)[C@H](Cc1c[nH]cn1)NC(=O)[C@@H](Cc1ccccc1)NC(=O)[C@@H](NC(=O)[C@H](CC(C)C)NC(=O)[C@H](CC(=O)O)NC(=O)[C@H](CC(C)C)NC(=O)[C@H](CO)NC(=O)[C@@H](NC(=O)[C@@H]1CCCN1C(=O)[C@@H]1CCCN1C(C)=O)[C@@H](C)CC)[C@@H](C)O)C(=O)N[C@@H](C)C(=O)N[C@@H](CCCCN)C(=O)N[C@@H](C)C(=O)N[C@@H](CCC(=O)O)C(=O)N[C@@H](CCC(N)=O)C(=O)N[C@@H](CCC(=O)O)C(=O)N[C@@H](C)C(=O)N[C@@H](CCC(=O)O)C(=O)N1C(=O)[C@H](C)NC(=O)[C@H](C)NC(=O)[C@@H](N)CCC(=O)NCCCC[C@H]1C(=O)N[C@@H](CC(N)=O)C(=O)N[C@@H](CCCN=C(N)N)C(=O)N[C@@H](CC(C)C)C(=O)N[C@@H](CC(C)C)C(=O)N[C@@H](CC(C)C)C(=O)N[C@@H](CCC(=O)O)C(=O)N[C@@H](CCC(=O)O)C(=O)N[C@@H](C)C(N)=O	7.5
CCCC[C@H](NC(=O)[C@H](CCC(=O)O)NC(=O)[C@H](CC(C)C)NC(=O)[C@H](CCCC)NC(=O)[C@H](CCC(=O)O)NC(=O)[C@H](CCCN=C(N)N)NC(=O)[C@H](CC(C)C)NC(=O)[C@H](CC(C)C)NC(=O)[C@H](Cc1c[nH]cn1)NC(=O)[C@H](Cc1ccccc1)NC(=O)[C@@H](NC(=O)[C@H](CC(C)C)NC(=O)[C@H](CC(=O)O)NC(=O)[C@H](CC(C)C)NC(C)=O)[C@@H](C)O)C(=O)N[C@@H](C)C(=O)N[C@@H](CCCCN)C(=O)N[C@@H](C)C(=O)N[C@@H](CCC(=O)O)C(=O)N[C@@H](CCC(N)=O)C(=O)N[C@@H](CCC(=O)O)C(=O)N[C@@H](C)C(=O)N[C@@H](CCC(=O)O)C(=O)N[C@@H](CCC(N)=O)C(=O)N[C@@H](C)C(=O)N[C@@H](C)C(=O)N[C@@H](CC(C)C)C(=O)N[C@@H](CC(N)=O)C(=O)N[C@@H](CCCN=C(N)N)C(=O)N[C@@H](CC(C)C)C(=O)N[C@@H](CC(C)C)C(=O)N[C@@H](CC(C)C)C(=O)N[C@@H](CCC(=O)O)C(=O)N[C@@H](CCC(=O)O)C(=O)N[C@@H](C)C(N)=O (Ac-LDLTFHLLRE[Nle]LE[Nle]AKAEQEAEQAALNRLLLEEA-NH2)	0.004
CCCC[C@H](NC(=O)[C@H](CCC(=O)O)NC(=O)[C@@H](NC(=O)[C@H](CCCC)NC(=O)[C@H](CC(N)=O)NC(=O)[C@H](CCCN=C(N)N)NC(=O)[C@H](CC(C)C)NC(=O)[C@H](CC(C)C)NC(=O)[C@H](Cc1c[nH]cn1)NC(=O)[C@@H](Cc1ccccc1)NC(=O)[C@@H](NC(=O)[C@H](CC(C)C)NC(=O)[C@H](CC(=O)O)NC(=O)[C@@H](NC(=O)[C@H](CO)NC(=O)[C@@H](NC(=O)[C@@H]1CCCN1C(=O)[C@@H]1CCCN1C(=O)[C@H](CC(=O)O)NC(=O)[C@H](CC(=O)O)NC(=O)[C@@H](N)CC(N)=O)[C@@H](C)CC)[C@@H](C)CC)[C@@H](C)O)[C@@H](C)CC)C(=O)N[C@@H](C)C(=O)N[C@@H](CCCN=C(N)N)C(=O)N[C@H](C(=O)N[C@@H](CCC(=O)O)C(=O)N[C@@H](CC(N)=O)C(=O)N[C@@H](CCC(=O)OC)C(=O)N[C@@H](CCCN=C(N)N)C(=O)N[C@@H](CCC(=O)O)C(=O)N1C(=O)CNC(=O)[C@H](C)NC(=O)[C@@H](N)CCC(=O)NCCCC[C@H]1C(=O)N[C@@H](CC(N)=O)C(=O)N[C@@H](CCCN=C(N)N)C(=O)N[C@@H](CCCCN)C(=O)N[C@@H](Cc1ccc(O)cc1)C(=O)N[C@@H](CC(C)C)C(=O)N[C@@H](CC(=O)O)C(=O)N[C@@H](CCC(=O)O)C(=O)N[C@H](C(N)=O)C(C)C)[C@@H](C)CC	2.9
CC[C@H](C)[C@H](NC(=O)[C@H](CO)NC(=O)[C@H](CC(C)C)NC(=O)[C@H](CO)NC(=O)[C@H]1CCCN1C(=O)[C@H](CC(N)=O)NC(=O)[C@@H](N)CC(=O)O)C(=O)N[C@@H](CC(=O)O)C(=O)N[C@@H](CC(C)C)C(=O)N[C@H](C(=O)N[C@@H](Cc1ccccc1)C(=O)N[C@@H](Cc1c[nH]cn1)C(=O)N[C@@H](CC(C)C)C(=O)N[C@@H](CC(C)C)C(=O)N[C@@H](CCCN=C(N)N)C(=O)N[C@H](C(=O)N[C@@H](CC(C)C)C(=O)N[C@@H](CC(C)C)C(=O)N[C@@H](CCC(=O)O)C(=O)N[C@@H](CC(C)C)C(=O)N[C@@H](C)C(=O)N[C@@H](CCCN=C(N)N)C(=O)N[C@H](C(=O)N[C@@H](CCC(N)=O)C(=O)N[C@@H](CO)C(=O)N[C@@H](CCC(N)=O)C(=O)N[C@@H](CCCN=C(N)N)C(=O)N[C@@H](CCC(=O)O)C(=O)N[C@@H](CCCN=C(N)N)C(=O)N[C@@H](C)C(=O)N[C@@H](CCC(=O)O)C(=O)N[C@@H](CCC(N)=O)C(=O)N[C@@H](CC(N)=O)C(=O)N[C@@H](CCCN=C(N)N)C(=O)N[C@H](C(=O)N[C@H](C(=O)N[C@@H](Cc1ccccc1)C(=O)N[C@@H](CC(=O)O)C(=O)N[C@@H](CO)C(=O)N[C@H](C(N)=O)C(C)C)[C@@H](C)CC)[C@@H](C)CC)[C@@H](C)O)[C@@H](C)O)[C@@H](C)O (stereo in doubt; 36)	3.1
